The compounds below were run against Potassium voltage-gated channel subfamily KQT member 1 (Homo sapiens) + Potassium voltage-gated channel subfamily E member 1 (Homo sapiens) (UniProt P15382+P51787) (assay: activity at KCNQ1/E1 potassium channel – Tl flux, KCNQ1/E1-expressing cells, selectivity assay for KCNQ2 activator project, dose response (AID 504418)). Settings: KCNQ1/KCNE1 expressing cells, FluxOR thallium flux; series mostly up to 30 µM; potentiation: at the top concentration;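 active means compound raising or lowering KCNQ1 potassium channel current, with its KCNE1 partner, at some dose, giving a dose response curve; inactive means no effect at any dose or no curve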.
Sequence of Potassium voltage-gated channel subfamily KQT member 1 (Homo sapiens) + Potassium voltage-gated channel subfamily E member 1 (Homo sapiens) (O88943 whole entry, looked up): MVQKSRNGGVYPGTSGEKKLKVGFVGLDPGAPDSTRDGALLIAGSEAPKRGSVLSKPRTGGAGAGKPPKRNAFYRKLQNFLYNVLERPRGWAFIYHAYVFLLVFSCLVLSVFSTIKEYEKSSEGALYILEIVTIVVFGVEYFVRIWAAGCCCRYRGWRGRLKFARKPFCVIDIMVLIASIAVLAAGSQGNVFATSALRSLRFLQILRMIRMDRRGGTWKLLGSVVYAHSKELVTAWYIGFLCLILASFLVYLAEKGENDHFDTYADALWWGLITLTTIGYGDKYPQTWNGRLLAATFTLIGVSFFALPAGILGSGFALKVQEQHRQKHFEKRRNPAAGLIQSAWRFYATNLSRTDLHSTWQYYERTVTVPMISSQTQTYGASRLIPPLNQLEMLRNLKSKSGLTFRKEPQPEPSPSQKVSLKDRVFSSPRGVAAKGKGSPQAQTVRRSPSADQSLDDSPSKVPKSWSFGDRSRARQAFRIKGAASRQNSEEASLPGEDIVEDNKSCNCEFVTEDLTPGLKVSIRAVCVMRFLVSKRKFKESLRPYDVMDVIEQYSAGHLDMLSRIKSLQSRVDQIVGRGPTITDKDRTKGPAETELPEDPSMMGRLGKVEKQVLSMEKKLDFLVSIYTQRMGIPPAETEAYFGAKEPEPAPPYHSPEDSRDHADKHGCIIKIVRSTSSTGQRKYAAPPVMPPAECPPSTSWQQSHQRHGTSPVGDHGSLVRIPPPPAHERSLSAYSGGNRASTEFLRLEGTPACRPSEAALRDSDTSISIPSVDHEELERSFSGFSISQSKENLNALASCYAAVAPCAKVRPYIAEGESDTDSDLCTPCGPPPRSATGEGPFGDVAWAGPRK
Sequence of Potassium voltage-gated channel subfamily KQT member 1 (Homo sapiens) + Potassium voltage-gated channel subfamily E member 1 (Homo sapiens) (P51787 whole entry, looked up): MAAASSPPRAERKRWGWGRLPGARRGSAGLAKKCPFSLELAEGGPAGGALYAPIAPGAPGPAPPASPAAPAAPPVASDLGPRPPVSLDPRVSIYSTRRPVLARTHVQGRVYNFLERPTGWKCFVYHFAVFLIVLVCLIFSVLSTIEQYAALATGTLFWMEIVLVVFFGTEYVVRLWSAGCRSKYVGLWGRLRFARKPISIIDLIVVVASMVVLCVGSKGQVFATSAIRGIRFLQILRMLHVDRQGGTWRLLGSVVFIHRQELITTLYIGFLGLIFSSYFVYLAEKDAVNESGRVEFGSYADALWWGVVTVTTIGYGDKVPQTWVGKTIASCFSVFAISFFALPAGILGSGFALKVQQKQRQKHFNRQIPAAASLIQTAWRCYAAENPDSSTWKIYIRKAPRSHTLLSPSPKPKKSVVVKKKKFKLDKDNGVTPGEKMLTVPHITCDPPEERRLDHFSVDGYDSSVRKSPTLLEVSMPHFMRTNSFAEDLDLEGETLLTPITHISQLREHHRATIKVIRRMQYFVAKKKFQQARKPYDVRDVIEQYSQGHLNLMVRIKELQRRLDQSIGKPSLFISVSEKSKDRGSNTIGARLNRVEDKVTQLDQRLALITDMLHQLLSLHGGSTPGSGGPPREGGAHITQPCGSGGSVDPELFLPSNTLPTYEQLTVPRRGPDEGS
In short: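 Material: CHO-KCNQ1/KCNE1 cells | Probe or stimulus: Depolarizing potassium plus thallium sulfate stimulus, 12.5 mM each (5x stock) | Incubation: FluxOR dye loading 90 min, compound exposure 20 min, room temperature | Detection: Kinetic FluxOR thallium-flux fluorescence, 110 s reading after stimulus | Read-out: Peak-to-trough fluorescence change over baseline, percent versus vehicle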

potentiation, inactive:
Cc1cc(C)c(NC(=O)CC(C)(C)C)c(Cl)c1 0.12
Cc1ccc(C)c(NC(=O)C2CC3CCC2C3)c1 (stereo not given) 6.85
Cc1cc(C)c(NC(=O)C2CC3CCC2C3)c(C)c1 (stereo not given) -11.1
Cc1cccc(C)c1NC(=O)C1CC2CCC1C2 (stereo not given) -3.24
CCCCC(=O)Nc1c(C)cc(C)cc1Cl 21.8

— PubChem BioAssay AID504418 (Johns Hopkins Ion Channel Center, 2011)
